From ChEMBL document CHEMBL3124890, “SAR studies on trisubstituted benzimidazoles as inhibitors of Mtb FtsZ for the development of novel antitubercular agents” (J Med Chem, 2013) come the findings set out here.

As a reminder, the IC50 is the concentration at which inhibition is half-maximal. Lower therefore signals greater potency in that assay. The MIC is the least concentration at which growth counts as inhibited. A lower MIC goes with a more susceptible organism.

SMILES strings stand for the structures. Converted amounts (≈) assume the structure as drawn. Where only a bound is given, the exact number is not on record here.

The subject of one assay is Vero. In words: Cytotoxicity against Vero cells after 3 days by Alamar Blue assay. The class given is cell-based. The settings on record: Chlorocebus sabaeus, 72 h. The method in brief: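 Vero (African green monkey kidney epithelial) cells were grown without CO₂ in L15 with antibiotics and heat-inactivated calf serum. Cells in medium with 2X Alamar Blue were added at 1.3×10^4 cells/well to 2-fold serial drug dilutions. Plates were incubated 3 days at 37 °C, and IC50 was calculated per the manufacturer's directions.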

For assay [1], the system named is Mycobacterium tuberculosis. As to the kind of experiment: […]. The class given is functional. In outline: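 Strains were grown at 37 °C in 7H9 Middlebrook broth with 10% OADC, 0.05% Tween and 0.2% glycerol. Compounds were dissolved in DMSO and serially diluted 2-fold, then bacteria were added. Plates were incubated 6 days at 37 °C, then 24 h more with Alamar Blue. MIC was the lowest concentration (μg/mL) that prevented the colour change. Run in triplicate.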

`Cc1ccc(C(=O)Nc2cc3nc(C4CCCCC4)[nH]c3cc2N2CCCC2)cc1` gave an IC50 in the assay with Vero of more than 100 µg/mL. Moreover, in assay [1] (H37Rv, 144 h), 3.13 µg/mL (≈ 7.78 µM) was the least that counted as inhibitory (MIC).

In turn, `CCOCCOC(=O)Nc1cc2nc(C3CCCCC3)[nH]c2cc1N(CC)CC` had an IC50 in the assay on Vero of more than 100 µg/mL. In assay [1] (H37Rv, 144 h), this compound returned an MIC of 1.56 µg/mL (≈ 3.88 µM).

In the case of `CCOCCOC(=O)Nc1cc2nc(C3CCCCC3)[nH]c2cc1N1CCCC1`, the IC50 with Vero is more than 100 µg/mL. In assay [1] (H37Rv, 144 h), this compound yielded an MIC of 1.56 µg/mL (≈ 3.89 µM).

In the assay on Vero, `COc1ccc(C(=O)Nc2cc3nc(C4CCCCC4)[nH]c3cc2N2CCCC2)cc1` showed an IC50 of more than 100 µg/mL. Also, the MIC in assay [1] (H37Rv, 144 h) came to 6.25 µg/mL (≈ 14.9 µM).

With `CCN(CC)c1cc2[nH]c(C3CCCCC3)nc2cc1NC(=O)c1ccc(F)cc1F`, the IC50 in the assay with Vero was more than 100 µg/mL. The same compound gave an MIC in assay [1] (H37Rv, 144 h) of more than 100 µg/mL.

`COCCOC(=O)Nc1cc2nc(C3CCCCC3)[nH]c2cc1N1CCCC1`: the IC50 with Vero is more than 100 µg/mL. Moreover, in assay [1] (H37Rv, 144 h), 3.13 µg/mL (≈ 8.1 µM) was the least that counted as inhibitory (MIC).

The compound `CCCCNC(=O)Nc1cc2nc(C3CCCCC3)[nH]c2cc1N(CC)CC` returned an IC50 with Vero of more than 100 µg/mL. The same compound returned an MIC in assay [1] (H37Rv, 144 h) of more than 100 µg/mL.

Consider `CCCCNC(=O)Nc1cc2nc(C3CCCCC3)[nH]c2cc1N(C)C`, for which the IC50 in the assay on Vero is more than 100 µg/mL. This compound also had an MIC in assay [1] (H37Rv, 144 h) of 6.25 µg/mL (≈ 17.5 µM).

As for `Cc1ccc(C(=O)Nc2cc3nc(C4CCCCC4)[nH]c3cc2N(C)C)cc1`, the IC50 with Vero is more than 100 µg/mL. Also, the MIC in assay [1] (H37Rv, 144 h) was determined as 0.31 µg/mL (≈ 0.823 µM).

As to `CN(C)c1cc2[nH]c(C3CCCCC3)nc2cc1NC(=O)c1ccc(OC(F)(F)F)cc1`, the IC50 with Vero is more than 100 µg/mL. The compound also had an MIC in assay [1] (H37Rv, 144 h) of 0.16 µg/mL (≈ 0.358 µM).

`CCN(CC)c1cc2[nH]c(C3CCCCC3)nc2cc1NC(=O)c1ccc(N(C)C)cc1` displayed an MIC in assay [1] (H37Rv, 144 h) of 12.5 µg/mL (≈ 28.8 µM).

`CCCC(C)OC(=O)Nc1cc2nc(C3CCCCC3)[nH]c2cc1N(CC)CC` (centres undefined) yielded an IC50 in the assay with Vero of more than 100 µg/mL. Moreover, the MIC in assay [1] (H37Rv, 144 h) was more than 50 µg/mL.

For the compound `CCCOCC(=O)Nc1cc2nc(C3CCCCC3)[nH]c2cc1N(C)C`, the IC50 with Vero is less than 50 µg/mL. The same compound registered an MIC in assay [1] (H37Rv, 144 h) of 6.25 µg/mL (≈ 17.4 µM).

`CCCN(CCC)c1cc2[nH]c(C3CCCCC3)nc2cc1NC(=O)OCc1ccccc1` returned an IC50 in the assay on Vero of more than 100 µg/mL. The MIC in assay [1] (H37Rv, 144 h) is more than 100 µg/mL.

In the assay on Vero, `CCN(CC)c1cc2[nH]c(C3CCCCC3)nc2cc1NC(=O)c1ccc(Br)cc1` showed a half-maximal inhibitory concentration (IC50) of more than 100 µg/mL. Further, the lowest concentration to inhibit growth in assay [1] (H37Rv, 144 h) (MIC) was 100 µg/mL (≈ 213 µM).

In assay [1] (H37Rv, 144 h), `CCCCCC(=O)Nc1cc2nc(C3CCCCC3)[nH]c2cc1N(CC)CC` registered an MIC of 12.5 µg/mL (≈ 32.5 µM).

Take `CCN(CC)c1cc2[nH]c(C3CCCCC3)nc2cc1NC(=O)c1ccc(OC(F)(F)F)cc1`: the IC50 with Vero was more than 100 µg/mL. Moreover, the minimal inhibitory concentration (MIC) in assay [1] (H37Rv, 144 h) was more than 100 µg/mL.

The compound `CCCCOC(=O)Nc1cc2nc(C3CCCCC3)[nH]c2cc1N(CCC)CCC` displayed an IC50 in the assay on Vero of more than 100 µg/mL. The same compound showed an MIC in assay [1] (H37Rv, 144 h) of 6.25 µg/mL (≈ 15.1 µM).

`CCN(CC)c1cc2[nH]c(C3CCCCC3)nc2cc1NC(=O)c1ccc(OC(F)F)cc1`: in the assay with Vero, the IC50 is more than 100 µg/mL. Also, in assay [1] (H37Rv, 144 h), the MIC was more than 100 µg/mL.

Compound `CCN(CC)c1cc2[nH]c(C3CCCCC3)nc2cc1NC(=O)c1ccc(F)cc1` registered an IC50 in the assay with Vero of more than 100 µg/mL. In addition, in assay [1] (H37Rv, 144 h), the MIC is more than 100 µg/mL.

Compound `CCCCNC(=O)Nc1cc2nc(C3CCCCC3)[nH]c2cc1N1CCCC1` gave an IC50 in the assay on Vero of more than 100 µg/mL. For the same compound, in assay [1] (H37Rv, 144 h), it took 25 µg/mL (≈ 65.2 µM) to inhibit growth (MIC).

Consider `O=C(Nc1cc2nc(C3CCCCC3)[nH]c2cc1N1CCCC1)c1ccccc1`, for which the IC50 in the assay with Vero is more than 100 µg/mL. In addition, the MIC in assay [1] (H37Rv, 144 h) turned out to be 6.25 µg/mL (≈ 16.1 µM).

In turn, `O=C(Nc1cc2nc(C3CCCCC3)[nH]c2cc1N1CCCC1)c1ccc(Br)cc1` showed an IC50 in the assay on Vero of more than 100 µg/mL. Besides, the MIC in assay [1] (H37Rv, 144 h) turned out to be 1.56 µg/mL (≈ 3.34 µM).

In the assay with Vero, `CCCNC(=O)Nc1cc2nc(C3CCCCC3)[nH]c2cc1N1CCCC1` yielded an IC50 of more than 100 µg/mL. In addition, in assay [1] (H37Rv, 144 h), the MIC was determined as 100 µg/mL (≈ 271 µM).

`CN(C)c1cc2[nH]c(C3CCCCC3)nc2cc1NC(=O)OCc1ccccc1` showed a half-maximal inhibitory concentration (IC50) with Vero of more than 100 µg/mL. In assay [1] (H37Rv, 144 h), this compound had an MIC of 0.16 µg/mL (≈ 0.408 µM).

Compound `CCCCOC(=O)Nc1cc2nc(C3CCCCC3)[nH]c2cc1N(CC)CCN(CC)CC` had an IC50 in the assay with Vero of more than 50 µg/mL. The compound also showed an MIC in assay [1] (H37Rv, 144 h) of 50 µg/mL (≈ 109 µM).

In the case of `CCCNC(=O)Nc1cc2nc(C3CCCCC3)[nH]c2cc1N(CC)CC`, the IC50 in the assay on Vero is more than 100 µg/mL. For the same compound, the MIC in assay [1] (H37Rv, 144 h) is more than 100 µg/mL.

In the case of `CCN(CC)c1cc2[nH]c(C3CCCCC3)nc2cc1NC(=O)c1cnccn1`, the IC50 in the assay on Vero is more than 100 µg/mL. The lowest concentration to inhibit growth in assay [1] (H37Rv, 144 h) (MIC) was 10 µg/mL (≈ 25.5 µM).

Regarding `COc1ccc(C(=O)Nc2cc3nc(C4CCCCC4)[nH]c3cc2N(C)C)cc1`, in the assay with Vero, the IC50 was more than 100 µg/mL. Besides, the MIC in assay [1] (H37Rv, 144 h) was found to be 0.31 µg/mL (≈ 0.79 µM).

In the case of `CCN(CC)c1cc2[nH]c(C3CCCCC3)nc2cc1NC(=O)c1cccc(Br)c1`, in the assay with Vero, the IC50 was more than 100 µg/mL. Moreover, the MIC in assay [1] (H37Rv, 144 h) is more than 100 µg/mL.

In turn, `O=C(CCc1ccccc1)Nc1cc2nc(C3CCCCC3)[nH]c2cc1N1CCCC1` came in with an IC50 in the assay on Vero of more than 100 µg/mL. Further, 12.5 µg/mL (≈ 30 µM) was the least that counted as inhibitory in assay [1] (H37Rv, 144 h) (MIC).

In the assay on Vero, `CCCCOC(=O)Nc1cc2nc(C3CCCCC3)[nH]c2cc1N(CC)CC` registered an IC50 of more than 100 µg/mL. In assay [1] (W210, 144 h), this compound showed an MIC of 1.25 µg/mL (≈ 3.23 µM).

In the assay on Vero, `CCOc1ccc(C(=O)Nc2cc3nc(C4CCCCC4)[nH]c3cc2N(CC)CC)cc1` showed an IC50 of more than 100 µg/mL. In assay [1] (H37Rv, 144 h), this compound showed an MIC of more than 100 µg/mL.
